Test results published in ChEMBL document CHEMBL3259562, “4-Alkyloxyimino derivatives of uridine-5'-triphosphate: distal modification of potent agonists as a strategy for molecular probes of P2Y2, P2Y4, and P2Y6 receptors” (J Med Chem, 2014).
Activity calls are given as the source filed them. The rule behind the calls is not given here.

Columns and labels:
P2Y purinoceptor 2 [1] = target: T1, P2Y purinoceptor 2 (Homo sapiens, UniProt P41231); test: Agonist activity at human P2Y2 receptor expressed in human 1321N1 cells assessed as stimulation of [3H]inositol phosphate accumulation by liquid scintillation counting; format: functional, cell-based
T1 sequence (P41231 whole entry): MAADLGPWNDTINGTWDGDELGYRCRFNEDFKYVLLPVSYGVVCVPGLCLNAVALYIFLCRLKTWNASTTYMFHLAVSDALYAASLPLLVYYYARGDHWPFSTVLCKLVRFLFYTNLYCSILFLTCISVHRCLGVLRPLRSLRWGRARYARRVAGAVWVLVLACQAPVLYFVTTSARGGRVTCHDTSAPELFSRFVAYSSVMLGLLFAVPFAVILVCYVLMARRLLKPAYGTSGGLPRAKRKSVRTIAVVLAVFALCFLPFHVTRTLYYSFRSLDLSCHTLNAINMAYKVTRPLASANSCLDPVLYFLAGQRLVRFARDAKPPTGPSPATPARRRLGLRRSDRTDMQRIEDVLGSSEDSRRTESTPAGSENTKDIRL
Outline: (§1)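 Stable 1321N1 lines made by retroviral expression of each human receptor (parent cells lack P2YRs), seeded at 20000 cells/well two days ahead. Labelled 16 h with 1.0 μCi [3H]myo-inositol in serum-free, inositol-free DMEM. Agonist given in 100 mM Hepes pH 7.3/HBSS with 50 mM LiCl for 30 min at 37 °C. Stopped with ice-cold 50 mM formic acid, then neutralised. Total inositol phosphates taken off Dowex AG1-X8 and counted by scintillation.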

P2Y purinoceptor 4 [2] = target: T2, P2Y purinoceptor 4 (Homo sapiens, UniProt P51582); test: Agonist activity at human P2Y4 receptor expressed in human 1321N1 cells assessed as stimulation of [3H]inositol phosphate accumulation by liquid scintillation counting; format: functional, cell-based; outline: as §1
T2 sequence (P51582 whole entry): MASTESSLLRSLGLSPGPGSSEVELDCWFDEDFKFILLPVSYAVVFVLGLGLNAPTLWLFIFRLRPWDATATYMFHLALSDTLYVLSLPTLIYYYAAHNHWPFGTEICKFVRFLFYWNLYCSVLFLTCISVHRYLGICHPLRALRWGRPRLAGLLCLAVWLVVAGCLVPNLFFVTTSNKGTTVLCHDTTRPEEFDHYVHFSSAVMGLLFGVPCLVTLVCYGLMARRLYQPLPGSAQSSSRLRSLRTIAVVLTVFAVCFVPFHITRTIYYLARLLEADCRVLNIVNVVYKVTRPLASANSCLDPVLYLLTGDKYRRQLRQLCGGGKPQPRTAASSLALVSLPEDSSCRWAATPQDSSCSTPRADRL

P2Y purinoceptor 6 [3] = target: T3, P2Y purinoceptor 6 (Homo sapiens, UniProt Q15077); test: Agonist activity at human P2Y6 receptor expressed in human 1321N1 cells assessed as stimulation of [3H]inositol phosphate accumulation by liquid scintillation counting; format: functional, cell-based; outline: as §1
T3 sequence (Q15077 whole entry): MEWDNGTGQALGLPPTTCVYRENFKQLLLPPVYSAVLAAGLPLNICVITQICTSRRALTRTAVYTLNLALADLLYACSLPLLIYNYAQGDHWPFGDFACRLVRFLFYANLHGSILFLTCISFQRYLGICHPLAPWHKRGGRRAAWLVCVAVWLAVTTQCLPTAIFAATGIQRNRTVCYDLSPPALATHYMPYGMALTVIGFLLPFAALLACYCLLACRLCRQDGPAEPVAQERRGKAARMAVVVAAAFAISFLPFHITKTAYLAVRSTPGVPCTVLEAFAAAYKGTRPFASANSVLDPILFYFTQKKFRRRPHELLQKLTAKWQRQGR

P2Y purinoceptor 6 [4] = target: T3, P2Y purinoceptor 6; test: Binding affinity to human P2Y6 receptor expressed in human 1321N1 cells assessed as fluorescence intensity at 100 nM for 30 mins by flow cytometry (FCM) binding assay in presence of 10 uM MRS2578 noncompetitive antagonist; format: cell-based
Outline: (§2)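 P2Y6R-1321N1 cells grown in DMEM with 5% FBS, used at 80% confluence. Preincubated 30 min with 100 μM α,β-methylene-ADP plus 10 μM competing ligand, then 100 nM fluorescent ligand for 20–30 min. Cells washed three times in ice-cold DPBS, detached with 0.2% EDTA and analysed by flow cytometry (FL-4 channel, 10,000 events). MFI corrected for autofluorescence and expressed relative to ligand alone (100%); n = 4, mean ± SEM.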

P2Y purinoceptor 6 [5] = target: T3, P2Y purinoceptor 6; test: Binding affinity to human P2Y6 receptor expressed in human 1321N1 cells assessed as fluorescence intensity at 100 nM for 30 mins by flow cytometry (FCM) binding assay in presence of 100 uM ecto-nucleotidase inhibitor alpha, beta-methylene-adenosine 5'-diphosphate; format: cell-based; outline: as §2
P2Y purinoceptor 6 [6] = target: T3, P2Y purinoceptor 6; test: Binding affinity to human P2Y6 receptor expressed in human 1321N1 cells assessed as fluorescence intensity at 1 uM for 30 mins by fluorescence microscopy; format: cell-based
Outline: (§3)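 P2Y6R-1321N1 cells on glass coverslips at 80% confluence, given fresh medium and, where stated, 10 μM noncompetitive antagonist MRS2578 for 30 min at 37 °C. Fluorescent ligand then added to 1 μM final for 30 min at 37 °C. Cells washed with ice-cold PBS, mounted and imaged by fluorescence microscopy.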

P2Y purinoceptor 6 [7] = target: T3, P2Y purinoceptor 6; test: Binding affinity to human P2Y6 receptor expressed in human 1321N1 cells assessed as fluorescence intensity at 100 nM for 30 mins by flow cytometry (FCM) binding assay in presence of 10 uM MRS2179 P2Y1R-selective antagonist; format: cell-based; outline: as §2
P2Y purinoceptor 6 [8] = target: T3, P2Y purinoceptor 6; test: Binding affinity to human P2Y6 receptor expressed in human 1321N1 cells assessed as fluorescence intensity at 100 nM for 30 mins by flow cytometry (FCM) binding assay in presence of 10 uM suramin competitive antagonist; format: cell-based; outline: as §2
P2Y purinoceptor 6 [9] = target: T3, P2Y purinoceptor 6; test: Binding affinity to human P2Y6 receptor expressed in human 1321N1 cells assessed as fluorescence intensity at 1 uM for 30 mins by fluorescence microscopy in presence of 10 uM MRS2578 noncompetitive antagonist; format: cell-based; outline: as §3
P2Y purinoceptor 6 [10] = target: T3, P2Y purinoceptor 6; test: Binding affinity to human P2Y6 receptor expressed in human 1321N1 cells assessed as fluorescence intensity at 100 nM for 30 mins by flow cytometry (FCM) binding assay in presence of 10 uM P1-(uridine 5'-)-P4-(N4-methoxycytidine5'-)[…] selective dinucleotide agonist; format: cell-based; outline: as §2
P2Y purinoceptor 4 [11] = target: T2, P2Y purinoceptor 4; test: Agonist activity at human P2Y4 receptor expressed in human 1321N1 cells by functional assay; format: cell-based; outline: as §1
P2Y purinoceptor 6 [12] = target: T3, P2Y purinoceptor 6; test: Agonist activity at human P2Y6 receptor expressed in human 1321N1 cells by functional assay; format: cell-based; outline: as §1
P2Y purinoceptor 2 [13] = target: T1, P2Y purinoceptor 2; test: Agonist activity at human P2Y2 receptor expressed in human 1321N1 cells by functional assay; format: cell-based; outline: as §1

EC50 (P2Y purinoceptor 2 [1])	EC50 (P2Y purinoceptor 4 [2])	EC50 (P2Y purinoceptor 6 [3])	SMILES	also measured
66 nM	70 nM	23 nM	O=C(CCCCCNC(=O)COc1ccc(/C=C/c2ccc3n2[B-](F)(F)[N+]2=C(c4cccs4)C=CC2=C3)cc1)NCCCn1cc(CCNC(=O)COc2ccc(CCCO/N=c3/ccn([C@@H]4O[C@H](COP(=O)(O)OP(=O)(O)OP(=O)(O)O)[C@@H](O)[C@H]4O)c(=O)[nH]3)cc2)nn1	Activity (P2Y purinoceptor 6 [4]): inactive; Activity (P2Y purinoceptor 6 [5]): Active; Activity (P2Y purinoceptor 6 [6]): Active; Activity (P2Y purinoceptor 6 [7]): Active; Activity (P2Y purinoceptor 6 [8]): inactive; Activity (P2Y purinoceptor 6 [9]): Active; Activity (P2Y purinoceptor 6 [10]): inactive
139 nM	128 nM	90 nM	O=c1[nH]/c(=N\OCCCc2ccc3ccccc3c2)ccn1[C@@H]1O[C@H](COP(=O)(O)OP(=O)(O)OP(=O)(O)O)[C@@H](O)[C@H]1O	
547 nM	105 nM	1210 nM	O=c1[nH]/c(=N\OCCCc2ccc(F)cc2)ccn1[C@@H]1O[C@H](COP(=O)(O)OP(=O)(O)OP(=O)(O)O)[C@@H](O)[C@H]1O	
168 nM	410 nM	3000 nM	C#CCCCO/N=c1/ccn([C@@H]2O[C@H](COP(=O)(O)OP(=O)(O)OP(=O)(O)O)[C@@H](O)[C@H]2O)c(=O)[nH]1	
458 nM	84 nM	1330 nM	O=c1[nH]/c(=N\OCCCc2ccc([N+](=O)[O-])cc2)ccn1[C@@H]1O[C@H](COP(=O)(O)OP(=O)(O)OP(=O)(O)O)[C@@H](O)[C@H]1O	
47 nM	23 nM	277 nM	COc1ccc(CCCO/N=c2/ccn([C@@H]3O[C@H](COP(=O)(O)OP(=O)(O)OP(=O)(O)O)[C@@H](O)[C@H]3O)c(=O)[nH]2)cc1	
327 nM	300 nM	2950 nM	O=c1[nH]/c(=N\OCCCc2cccnc2)ccn1[C@@H]1O[C@H](COP(=O)(O)OP(=O)(O)OP(=O)(O)O)[C@@H](O)[C@H]1O	
350 nM	141 nM	225 nM	O=c1[nH]/c(=N\OCCCc2ccc(Br)cc2)ccn1[C@@H]1O[C@H](COP(=O)(O)OP(=O)(O)OP(=O)(O)O)[C@@H](O)[C@H]1O	
190 nM	100 nM	539 nM	O=c1[nH]/c(=N\OCCCc2cccc(F)c2)ccn1[C@@H]1O[C@H](COP(=O)(O)OP(=O)(O)OP(=O)(O)O)[C@@H](O)[C@H]1O	
187 nM	91 nM	90 nM	O=c1[nH]/c(=N\OCCCc2ccc(I)cc2)ccn1[C@@H]1O[C@H](COP(=O)(O)OP(=O)(O)OP(=O)(O)O)[C@@H](O)[C@H]1O	
103 nM	20 nM	164 nM	O=c1[nH]/c(=N\OCCCc2ccsc2)ccn1[C@@H]1O[C@H](COP(=O)(O)OP(=O)(O)OP(=O)(O)O)[C@@H](O)[C@H]1O	
285 nM	250 nM	4280 nM	O=c1[nH]/c(=N\OCCCc2ccncc2)ccn1[C@@H]1O[C@H](COP(=O)(O)OP(=O)(O)OP(=O)(O)O)[C@@H](O)[C@H]1O	

Continued, compound first:

SMILES	EC50 (P2Y purinoceptor 2 [1])	EC50 (P2Y purinoceptor 4 [2])	EC50 (P2Y purinoceptor 6 [3])	also measured
O=c1[nH]/c(=N\OCCCCc2ccccc2)ccn1[C@@H]1O[C@H](COP(=O)(O)OP(=O)(O)OP(=O)(O)O)[C@@H](O)[C@H]1O	214 nM	54 nM	251 nM	
C#CCCNC(=O)COc1ccc(CCCO/N=c2/ccn([C@@H]3O[C@H](COP(=O)(O)OP(=O)(O)OP(=O)(O)O)[C@@H](O)[C@H]3O)c(=O)[nH]2)cc1	109 nM	40 nM	183 nM	
O=c1[nH]/c(=N\OCCOc2ccccc2)ccn1[C@@H]1O[C@H](COP(=O)(O)OP(=O)(O)OP(=O)(O)O)[C@@H](O)[C@H]1O	3400 nM	430 nM	1780 nM	
N#CC(CCO/N=c1/ccn([C@@H]2O[C@H](COP(=O)(O)OP(=O)(O)OP(=O)(O)O)[C@@H](O)[C@H]2O)c(=O)[nH]1)(c1ccccc1)c1ccccc1	934 nM	47 nM	177 nM	
O=C(O)CCCO/N=c1/ccn([C@@H]2O[C@H](COP(=O)(O)OP(=O)(O)OP(=O)(O)O)[C@@H](O)[C@H]2O)c(=O)[nH]1	299 nM	470 nM	697 nM	
O=c1[nH]/c(=N\OCCCc2cccc([N+](=O)[O-])c2)ccn1[C@@H]1O[C@H](COP(=O)(O)OP(=O)(O)OP(=O)(O)O)[C@@H](O)[C@H]1O	457 nM	95 nM	9700 nM	
O=c1[nH]/c(=N\OCCCc2cccc(I)c2)ccn1[C@@H]1O[C@H](COP(=O)(O)OP(=O)(O)OP(=O)(O)O)[C@@H](O)[C@H]1O	325 nM	114 nM	299 nM	
O=c1ccn([C@@H]2O[C@H](COP(=O)(O)OP(=O)(O)OP(=O)(O)OP(=O)(O)OC[C@H]3O[C@@H](n4cc/c(=N/OCCCc5ccccc5)[nH]c4=O)[C@H](O)[C@@H]3O)[C@@H](O)[C@H]2O)c(=O)[nH]1				EC50 (P2Y purinoceptor 4 [11]): 93 nM; EC50 (P2Y purinoceptor 6 [12]): 332 nM; EC50 (P2Y purinoceptor 2 [13]): 389 nM
N=c1ccc2c(-c3ccc(C(=O)NCCCCCCn4cc(CCNC(=O)COc5ccc(CCCO/N=c6/ccn([C@@H]7O[C@H](COP(=O)(O)OP(=O)(O)OP(=O)(O)O)[C@@H](O)[C@H]7O)c(=O)[nH]6)cc5)nn4)cc3C(=O)O)c3ccc(N)c(S(=O)(=O)O)c3oc-2c1S(=O)(=O)O	577 nM	200 nM	334 nM	
O=c1[nH]/c(=N\OCCCc2ccccc2)ccn1[C@@H]1O[C@H](COP(=O)(O)OP(=O)(O)OP(=O)(O)OP(=O)(O)OC[C@H]2O[C@@H](n3cc/c(=N/OCCCc4ccccc4)[nH]c3=O)[C@H](O)[C@@H]2O)[C@@H](O)[C@H]1O				EC50 (P2Y purinoceptor 4 [11]): 1330 nM; EC50 (P2Y purinoceptor 6 [12]): > 10000 nM; EC50 (P2Y purinoceptor 2 [13]): > 10000 nM
